Source: PubChem BioAssay
Hits are enriched below; roughly 4.3% of the tested compounds scored in any of these assays.
m5-HT2A agonist = mouse HTR2A agonism via beta-arrestin recruitment; CHO-K1 mHTR2A beta-arrestin complementation, luminescence; percent of 30 µM serotonin response; P35363; 360,000 compounds, 0.66% hits; activation, % at 7.6 µM;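 active = activation above a run cutoff, the mean activation of all tested compounds plus 3 SD, cut at about 14% in these data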;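 also: 0% = plate median of compound wells and 100% = 30 µM serotonin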
Target sequence (P35363 whole entry, looked up): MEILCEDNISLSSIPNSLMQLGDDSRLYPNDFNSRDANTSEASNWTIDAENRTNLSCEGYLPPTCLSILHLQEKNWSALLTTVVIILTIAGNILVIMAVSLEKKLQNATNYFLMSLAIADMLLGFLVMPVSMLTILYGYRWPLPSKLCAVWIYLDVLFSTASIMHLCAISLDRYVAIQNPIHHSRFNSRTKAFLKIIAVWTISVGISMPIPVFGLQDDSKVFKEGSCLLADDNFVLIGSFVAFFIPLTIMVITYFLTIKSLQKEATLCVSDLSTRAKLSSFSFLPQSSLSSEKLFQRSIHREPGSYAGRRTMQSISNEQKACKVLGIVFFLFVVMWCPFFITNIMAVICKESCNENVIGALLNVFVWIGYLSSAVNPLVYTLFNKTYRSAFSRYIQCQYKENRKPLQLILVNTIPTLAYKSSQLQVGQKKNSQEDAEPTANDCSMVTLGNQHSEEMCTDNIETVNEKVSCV
Beta2AR agonist = activates human beta-2 adrenergic receptor causing internalization. Am2.2-beta2AR cells, FAP receptor internalization, flow cytometry. response, % (concentration not given with the values). 340,000 compounds, 0.43% hits;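 active = response above a set limit, near 3 SD of response in nonfluorescent compounds, cut at about 42% in these data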
MC4R barr agon = human MC4R agonism via beta-arrestin. P32245. U2OS MC4R beta-arrestin complementation, luminescence; percent of melanotan II response, DMSO zero. activation, % at 8.9 µM. 360,000 compounds, 0.98% hits. AID 540308;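 active = activation above a per-plate cutoff, the mean activation of sample wells on that plate plus 3 SD, cut at about 8% in these data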
MC4R antag cAMP = blocks human MC4R cAMP signaling; P32245; MC4R-expressing cells, MTII-stimulated cAMP, LANCE TR-FRET; inhibition, % at 6.5 µM; 360,000 compounds, 0.48% hits; AID 540295;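 active = inhibition above its plate's cutoff, the mean of tested wells on that plate plus 3 SD, cut at about 29% in these data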;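 also: 0% = Melanotan II alone and 100% = Melanotan II plus saturating MCL0020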
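material = U2OS cells stably expressing human melanocortin 4 receptor (MC4R) | also added = Melanotan II challenge | dosing = single nominal compound dose of 6.5 µM | detection = TR-FRET with Eu-cAMP and labeled anti-cAMP, 671 nm | replication = singlicate | timing = compound 30 min, challenge 1 h, detection 1 h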
TAAR1 antagonist = antagonists of human TAAR1; Q96RJ0; CHO RD-HGA16 TAAR1, Fluo-8 calcium fluorescence, antagonist; inhibition, % at 3 µM; 360,000 compounds, 1.5% hits; AID 624466;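 active = inhibition above a per-plate cutoff, the mean inhibition of test compounds on that plate plus 3 SD, cut at about 49% in these data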;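 also: 0% = DMSO plus EC80 beta-PEA response and 100% = DMSO alone without agonist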
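Assay system: RD-HGA16 CHO cells with stable hTAAR1 and Gα16 / Reagent: EC80 β-phenethylamine stimulus / Doses: 3 µM, single point / Timing: dye loading 75 min at 37 °C, then 30 min room temperature / Measured by: Fluo-8 intracellular calcium dye fluorescence, real-time kinetic reads / Controls: vehicle wells and EC80 agonist wells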
TAAR1 ag = agonists of human TAAR1 | 360,000 compounds, 0.99% hits | CHO RD-HGA16 TAAR1, Fluo-8 calcium fluorescence; vehicle wells 0%, saturating PEA agonist 100% | activation, % at 3 µM;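 active = activation above the mean activation of all test compounds in the run plus 3 SD, cut at about 38% in these data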
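Benchmarks: low control DMSO, high control PEA (EC100); System: CHO RD-HGA16 cells carrying human TAAR1 plus Gα16; Detection: Fluo-8 fluorescence, 5 s baseline then 140 s kinetic read; Schedule: 17-24 h plating, Fluo-8 75 min 37 °C, 30 min RT; Read-out basis: % activation from peak over basal fluorescence ratio, DMSO-to-PEA scaled.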
TAAR1 ag conf = confirmation of human TAAR1 agonists; shares compounds with TAAR1 ag; CHO RD-HGA16 TAAR1, Fluo-8 calcium fluorescence; scaled: DMSO 0%, maximal phenethylamine 100%; activation, % at 3 µM; 2,400 compounds, 82% hits; AID 651783;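 active = activation above a cutoff set at the run's mean compound activation plus 3 SD, cut at about 39% in these data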
Ga16 ag counter = nonselective agonist in parental cells, TAAR1 agonist counter-screen; shares compounds with TAAR1 ag; CHO-Ga16 parental, Fluo-8 calcium fluorescence; normalized to maximal ATP response, DMSO zero; activation, % at 3 µM; 2,400 compounds, 50% hits; AID 651787;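 active = activation above the run cutoff, the mean activation over all tested wells plus 3 SD, cut at about 12% in these data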;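 also: 0% = DMSO wells and 100% = maximal ATP response on the peak over basal ratio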
TAAR1 desensitize = counter-screen for human TAAR1 agonists: agonists that desensitize TAAR1; shares compounds with TAAR1 ag; 2,400 compounds, 46% hits; inhibition, % at 3 µM; CHO RD-HGA16 hTAAR1, Fluo-8 calcium, beta-PEA response inhibition; AID 651951;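 active = inhibition above the run cutoff, the mean inhibition of all test compounds plus 3 SD, cut at about 49% in these data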;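 also: beta-PEA stimulus applied at its EC80; loss of beta-PEA calcium signal after compound pretreatment read as receptor desensitization; 0% = DMSO with beta-PEA at EC80 and 100% = DMSO alone without agonist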
Ga16 antag count = nonselective Ga16 antagonist in TAAR1 agonist counter-screen; shares compounds with TAAR1 ag; CHO-Ga16 ATP-induced calcium, Fluo-8 fluorescence; 2,400 compounds, 39% hits; inhibition, % at 3 µM; AID 651952;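 active = inhibition above the plate's mean compound inhibition plus 3 SD, computed per plate, cut at about 22% in these data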;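 also: 0% = EC80 ATP with DMSO and 100% = DMSO wells without ATP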
An asterisk follows results filed as active; ! = not confirmed by another sample.

For COC(=O)c1ccccc1NC(=O)N1CCN(c2ccccc2)CC1 the results were m5-HT2A agonist 0, Beta2AR agonist 23, MC4R barr agon 2, MC4R antag cAMP -8, TAAR1 antagonist 1 and TAAR1 ag 13.
For CCN(CC(=O)Nc1ccccc1OC)C(=O)c1cc(S(=O)(=O)N2CCCCCC2)ccc1OC the results were m5-HT2A agonist 2, Beta2AR agonist 4, MC4R barr agon -1, MC4R antag cAMP 4, TAAR1 antagonist 6 and TAAR1 ag 4.
O=c1[nH]ncc2c3ccccc3n(Cc3cccc(Cl)c3)c12 was read as m5-HT2A agonist -2, Beta2AR agonist -4, MC4R barr agon 0, MC4R antag cAMP 4, TAAR1 antagonist 27, TAAR1 ag 54*, TAAR1 ag conf 4, Ga16 ag counter 2, TAAR1 desensitize 11 and Ga16 antag count 10.
CC(C)c1ccc2nc3sc(C(=O)N4CCc5ccccc5C4)c(N)c3cc2c1 was read as m5-HT2A agonist -3, Beta2AR agonist -81, MC4R barr agon -1, MC4R antag cAMP 5, TAAR1 antagonist 20, TAAR1 ag 83*, TAAR1 ag conf 88*, Ga16 ag counter 31*, TAAR1 desensitize 63* and Ga16 antag count 40*.
Cc1cccc(C)c1NC(=O)C1(C)CSCC(=O)N1CCc1ccccc1F (configuration not stated) was read as m5-HT2A agonist -2, TAAR1 antagonist 4 and TAAR1 ag 3.
Screening COc1ccccc1N1CCN(C(=O)C2CCN(C(=O)c3cccc(Cl)c3)CC2)CC1 returned m5-HT2A agonist 4, Beta2AR agonist -2, MC4R barr agon -1, MC4R antag cAMP 4, TAAR1 antagonist -2 and TAAR1 ag -2.
CCOC(=O)c1ccc(N2C(=O)CC(N3CCN(Cc4ccccc4)CC3)C2=O)cc1 (configuration not stated) was read as m5-HT2A agonist -2, Beta2AR agonist -4, MC4R barr agon 1, MC4R antag cAMP -1, TAAR1 antagonist 4 and TAAR1 ag 1.
COc1ccccc1NC(=O)CCNC(=O)c1ccc(C)cc1 was read as m5-HT2A agonist -1, Beta2AR agonist -7, MC4R barr agon 1, MC4R antag cAMP -6, TAAR1 antagonist -9 and TAAR1 ag 0.
Screening O=[N+]([O-])c1ccc(N2CCN(Cc3ccc4c(c3)OCO4)CC2)nc1 returned m5-HT2A agonist -5, Beta2AR agonist -7, MC4R barr agon 0, MC4R antag cAMP -3, TAAR1 antagonist -30 and TAAR1 ag 5.
`COC(=O)C1=C(C)N(Cc2ccccc2C(F)(F)F)C(=NCC2CC2)NC1c1cccc(F)c1` (configuration not stated) gave TAAR1 antagonist -16 and TAAR1 ag 13.
For CCCS(=O)(=O)NC(=O)C1(C)CCN(C(=O)Cc2cccc(OC)c2)C1 (configuration not stated) the results were m5-HT2A agonist 4, MC4R barr agon 0, MC4R antag cAMP 8, TAAR1 antagonist 1 and TAAR1 ag 5.
CCOC(=O)N1CCC(N2C(=O)c3ccc(C(=O)O)cc3C2=O)CC1 was read as m5-HT2A agonist -1, Beta2AR agonist 16, MC4R barr agon 0, MC4R antag cAMP 10, TAAR1 antagonist -2 and TAAR1 ag 11.
For CCc1ccc(CNC(=O)C2CCN(S(=O)(=O)N3CCCCC3)CC2)cc1 the results were m5-HT2A agonist -3, MC4R barr agon 0, MC4R antag cAMP 5, TAAR1 antagonist 9 and TAAR1 ag 8.
For CN1C(=S)N(c2cccnc2)C(=O)/C1=C\c1ccc(N(C)C)cc1 the results were m5-HT2A agonist -4, Beta2AR agonist -61, MC4R barr agon -1, MC4R antag cAMP 2, TAAR1 antagonist 33, TAAR1 ag 74*, TAAR1 ag conf 29, Ga16 ag counter 39*, TAAR1 desensitize 42 and Ga16 antag count 50*.
O=C(NN1C(=O)C2C(c3ccccc3)C=CC(c3ccccc3)C2C1=O)c1cccc(Br)c1 (configuration not stated) was read as m5-HT2A agonist 1, Beta2AR agonist 4, MC4R barr agon 2, MC4R antag cAMP 11, TAAR1 antagonist 87*, TAAR1 ag 69*, TAAR1 ag conf 79*, Ga16 ag counter 72*, TAAR1 desensitize 85* and Ga16 antag count 81*.
`Cc1ccc(C(=O)N2CCC[C@@H]2C(=O)N2CCC[C@@H]2C(=O)NCc2ccccc2)cc1` gave TAAR1 antagonist -14 and TAAR1 ag -1.
`c1ccc(COc2ccc(OCCCNC3CCCC3)cc2)cc1` gave m5-HT2A agonist -1, Beta2AR agonist 2, MC4R barr agon 7, MC4R antag cAMP -5, TAAR1 antagonist 3, TAAR1 ag 53*, TAAR1 ag conf 79*, Ga16 ag counter 24*, TAAR1 desensitize 49* and Ga16 antag count 20.
Screening COc1ccc(C(CCN2CCCCC2)c2c(OC)cc(OC)c3c(-c4ccccc4)cc(=O)oc23)cc1 (configuration not stated) returned m5-HT2A agonist -6, Beta2AR agonist 31, MC4R barr agon -1, MC4R antag cAMP 0, TAAR1 antagonist 32, TAAR1 ag 68*, TAAR1 ag conf 66*, Ga16 ag counter 42*, TAAR1 desensitize 53* and Ga16 antag count 48*.
For CC(C)NC(=S)NC(=O)c1ccc(-c2ccccc2)cc1 the results were m5-HT2A agonist -3, Beta2AR agonist 6, MC4R barr agon -2, MC4R antag cAMP 3, TAAR1 antagonist -4, TAAR1 ag 49*, TAAR1 ag conf 26, Ga16 ag counter 11, TAAR1 desensitize 14 and Ga16 antag count 16.
NC(N)=N/N=C/c1c(Cl)cccc1Cl was read as m5-HT2A agonist -3, Beta2AR agonist 1, MC4R barr agon 0, MC4R antag cAMP 15, TAAR1 antagonist 54*!, TAAR1 ag 61*, TAAR1 ag conf 88*, Ga16 ag counter 2, TAAR1 desensitize 91* and Ga16 antag count 9.
